Test results taken from ChEMBL document CHEMBL5096186, “Design, Synthesis, and Biological Evaluation of Novel Pyrimido[4,5-b]indole Derivatives Against Gram-Negative Multidrug-Resistant Pathogens” (J Med Chem, 2021).
Values after ≈ are worked out from the molar mass of the structure shown.

Legend:
[1] = tested on: Staphylococcus aureus; assay: Antibacterial activity against methicillin-sensitive Staphylococcus aureus strains 15 1 to 4 assessed as reduction in bacterial growth incubated for 18 to 20 hrs by CLSI based microdilution method; assay type: functional; settings: time 18-20 hrs
Outline: (§1)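 Broth microdilution per CLSI. Compounds dissolved in DMSO (levofloxacin and meropenem in water) as 64 μg/mL stock, then serial twofold dilutions in broth giving 64 to 0.008 μg/mL. […] Clinical isolates tested as several strains per group; racemic GP-1 served as positive control; values given as MIC ranges.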

[2] = tested on: Staphylococcus epidermidis; assay: Antibacterial activity against methicillin-sensitive Staphylococcus epidermidis strains 15 1 to 4 assessed as reduction in bacterial growth incubated for 18 to 20 hrs by CLSI based microdilution method; assay type: functional; settings: time 18-20 hrs; outline: as §1
[3] = tested on: Escherichia coli; assay: Antibacterial activity against ESBL-producing Escherichia coli ATCC 35218 strains 15 1 to 3 assessed as reduction in bacterial growth incubated for 18 to 20 hrs by CLSI based microdilution method; assay type: functional; settings: time 18-20 hrs
Outline: (§2)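 CLSI broth microdilution. Compounds in DMSO (levofloxacin and meropenem in water), serial twofold dilutions in broth, 64 to 0.008 μg/mL. […] Results reported as MIC ranges across strains.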

[4] = tested on: Escherichia coli; assay: Antibacterial activity against Escherichia coli ATCC 35218 strains 15 1 to 3 assessed as reduction in bacterial growth incubated for 18 to 20 hrs by CLSI based microdilution method; assay type: functional; settings: time 18-20 hrs; outline: as §2
[5] = tested on: Pseudomonas aeruginosa; assay: Antibacterial activity against multidrug resistant Pseudomonas aeruginosa strains 15 1 to 3 assessed as reduction in bacterial growth incubated for 18 to 20 hrs by CLSI based microdilution method; assay type: functional; settings: time 18-20 hrs; outline: as §1
[6] = biological target: hERG (KCNH2) potassium channel (Homo sapiens, UniProt Q12809); assay: Inhibition of hERG potassium channel assessed as maximum inhibition rate at 40 uM at -80 mV holding potential incubated for 120 seconds by whole cell-automated voltage clamp analysis assay relative to control; assay type: toxicity; settings: time 120 sec
Outline: (§3)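 Automated whole-cell patch clamp, holding potential −80 mV. Voltage protocol applied every 20 s. Baseline set with external solution containing 0.1% DMSO and stabilised 3 min. Compound applied until steady state, at least 3 min, then washout. Maximum tested concentration 40 μM, or 3 μM for cisapride as positive control.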

[7] = biological target: Voltage-gated inwardly rectifying potassium channel KCNH2 (Homo sapiens, UniProt Q12809); assay: Inhibition of hERG potassium channel assessed as […] at -80 mV holding potential incubated for 120 seconds by whole cell-automated voltage clamp analysis assay; assay type: toxicity; outline: as §3
[8] = tested on: Escherichia coli; assay: Antibacterial activity against ESBL-producing multidrug resistant Escherichia coli assessed as reduction in bacterial growth incubated for 18 to 20 hrs by CLSI based microdilution method; assay type: functional; settings: time 18-20 hrs; outline: as §1
[9] = tested on: Escherichia coli; assay: Antibacterial activity against multidrug resistant wild type Escherichia coli ATCC BAA-2340 assessed as reduction in bacterial growth incubated for 18 to 20 hrs by CLSI based microdilution method; assay type: functional; settings: time 18-20 hrs; outline: as §1
[10] = tested on: Escherichia coli; assay: Antibacterial activity against multidrug resistant wild type Escherichia coli NCTC 13353 assessed as reduction in bacterial growth incubated for 18 to 20 hrs by CLSI based microdilution method; assay type: functional; settings: time 18-20 hrs; outline: as §1
[11] = tested on: Klebsiella pneumoniae; assay: Antibacterial activity against KPC2-producing multidrug resistant Klebsiella pneumoniae assessed as reduction in bacterial growth incubated for 18 to 20 hrs by CLSI based microdilution method; assay type: functional; settings: time 18-20 hrs; outline: as §1
[12] = tested on: Klebsiella pneumoniae; assay: Antibacterial activity agains wild type Klebsiella pneumoniae ATCC BAA-1705 assessed as reduction in bacterial growth incubated for 18 to 20 hrs by CLSI based microdilution method; assay type: functional; settings: time 18-20 hrs; outline: as §2
[13] = tested on: Klebsiella pneumoniae; assay: Antibacterial activity agains wild type Klebsiella pneumoniae ATCC BAA-2470 assessed as reduction in bacterial growth incubated for 18 to 20 hrs by CLSI based microdilution method; assay type: functional; settings: time 18-20 hrs; outline: as §1
[14] = tested on: Acinetobacter baumannii; assay: Antibacterial activity agains OXA23-producing multidrug resistant Acinetobacter baumannii assessed as reduction in bacterial growth incubated for 18 to 20 hrs by CLSI based microdilution method; assay type: functional; settings: time 18-20 hrs; outline: as §1
[15] = tested on: Acinetobacter baumannii; assay: Antibacterial activity against wild type Acinetobacter baumannii NCTC 13304 assessed as reduction in bacterial growth incubated for 18 to 20 hrs by CLSI based microdilution method; assay type: functional; settings: time 18-20 hrs; outline: as §1
[16] = tested on: Pseudomonas aeruginosa; assay: Antibacterial activity against IMP4-producing multidrug resistant Pseudomonas aeruginosa assessed as reduction in bacterial growth incubated for 18 to 20 hrs by CLSI based microdilution method; assay type: functional; settings: time 18-20 hrs; outline: as §1
[17] = tested on: Pseudomonas aeruginosa; assay: Antibacterial activity against wild type Pseudomonas aeruginosa ATCC 27853 assessed as reduction in bacterial growth incubated for 18 to 20 hrs by CLSI based microdilution method; assay type: functional; settings: time 18-20 hrs; outline: as §2
[18] = Metabolic stability in rat liver microsome assessed as elimination half life at 0.1 uM in presence of NADPH incubated upto 60 mins by LC-MS/MS analysis; assay type: ADME; settings: liver microsomes, read-out: beta t1/2
Outline: (§4)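 Compound at 0.1 μM final, in 0.01% DMSO with 0.005% BSA. Incubated with rat or human liver microsomes at 0.33 mg/mL in 0.1 M Tris-HCl, pH 7.4, with 5 mM MgCl₂ and 1 mM NADPH, at 37 °C. Samples at 0, 7, 17, 30 and 60 min quenched with cold methanol and analysed by LC-MS/MS. Half-life, Cl_int and MF% derived as previously described.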

[19] = Metabolic stability in human liver microsome assessed as elimination half life at 0.1 uM in presence of NADPH incubated upto 60 mins by LC-MS/MS analysis; assay type: ADME; settings: liver microsomes, read-out: beta t1/2; outline: as §4
[20] = Metabolic stability in rat liver microsome assessed as intrinsic clearance at 0.1 uM in presence of NADPH incubated upto 60 mins by LC-MS/MS analysis; assay type: ADME; settings: microsomes, 1 h; outline: as §4
[21] = Metabolic stability in human liver microsome assessed as intrinsic clearance at 0.1 uM in presence of NADPH incubated upto 60 mins by LC-MS/MS analysis; assay type: ADME; settings: microsomes, 1 h; outline: as §4
[22] = Metabolic stability in rat liver microsome assessed as metabolic bioavailability at 0.1 uM in presence of NADPH incubated upto 60 mins by LC-MS/MS analysis; assay type: ADME; settings: liver microsomes; outline: as §4
[23] = Metabolic stability in human liver microsome assessed as metabolic bioavailability at 0.1 uM in presence of NADPH incubated upto 60 mins by LC-MS/MS analysis; assay type: ADME; settings: liver microsomes; outline: as §4
[24] = AUC (0 to infinity) in Sprague-Dawley rat at 4 mg/kg, iv measured upto 24 hrs by LC-MS/MS analysis; assay type: ADME, organism-based; design: time < 24 hrs, dose 4 mg/kg, route iv; settings: in vivo
Outline: (§5)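 Male Sprague-Dawley rats, n = 3 per group, single intravenous dose. For 4 mg/kg: 180–280 g rats, vehicle 5% DMSO + 5% EtOH + 40% PEG300 + 50% saline, blood from the retrobulbar vein at 0.05–24 h. For 5 and 20 mg/kg: 180–300 g rats, vehicle 5% DMSO + 5% solutol + 90% saline, sampled at 0.083–24 h. Plasma quantified by LC/MS/MS. Parameters from mean plasma concentration by noncompartmental analysis; values are mean ± standard deviation.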

[25] = Elimination half life in Sprague-Dawley rat at 4 mg/kg, iv measured upto 24 hrs by LC-MS/MS analysis; assay type: ADME, organism-based; settings: in vivo, read-out: beta t1/2 (converted); outline: as §5
[26] = MRT in Sprague-Dawley rat at 4 mg/kg, iv measured upto 24 hrs by LC-MS/MS analysis; assay type: ADME, organism-based; settings: in vivo; outline: as §5
[27] = Clearance in Sprague-Dawley rat at 4 mg/kg, iv measured upto 24 hrs by LC-MS/MS analysis; assay type: ADME, organism-based; settings: in vivo; outline: as §5
[28] = Volume of distribution at the steady state in Sprague-Dawley rat at 4 mg/kg, iv measured upto 24 hrs by LC-MS/MS analysis; assay type: ADME, organism-based; settings: in vivo, read-out: Vdss; outline: as §5

Sequence of Voltage-gated inwardly rectifying potassium channel KCNH2 (Q12809 whole entry): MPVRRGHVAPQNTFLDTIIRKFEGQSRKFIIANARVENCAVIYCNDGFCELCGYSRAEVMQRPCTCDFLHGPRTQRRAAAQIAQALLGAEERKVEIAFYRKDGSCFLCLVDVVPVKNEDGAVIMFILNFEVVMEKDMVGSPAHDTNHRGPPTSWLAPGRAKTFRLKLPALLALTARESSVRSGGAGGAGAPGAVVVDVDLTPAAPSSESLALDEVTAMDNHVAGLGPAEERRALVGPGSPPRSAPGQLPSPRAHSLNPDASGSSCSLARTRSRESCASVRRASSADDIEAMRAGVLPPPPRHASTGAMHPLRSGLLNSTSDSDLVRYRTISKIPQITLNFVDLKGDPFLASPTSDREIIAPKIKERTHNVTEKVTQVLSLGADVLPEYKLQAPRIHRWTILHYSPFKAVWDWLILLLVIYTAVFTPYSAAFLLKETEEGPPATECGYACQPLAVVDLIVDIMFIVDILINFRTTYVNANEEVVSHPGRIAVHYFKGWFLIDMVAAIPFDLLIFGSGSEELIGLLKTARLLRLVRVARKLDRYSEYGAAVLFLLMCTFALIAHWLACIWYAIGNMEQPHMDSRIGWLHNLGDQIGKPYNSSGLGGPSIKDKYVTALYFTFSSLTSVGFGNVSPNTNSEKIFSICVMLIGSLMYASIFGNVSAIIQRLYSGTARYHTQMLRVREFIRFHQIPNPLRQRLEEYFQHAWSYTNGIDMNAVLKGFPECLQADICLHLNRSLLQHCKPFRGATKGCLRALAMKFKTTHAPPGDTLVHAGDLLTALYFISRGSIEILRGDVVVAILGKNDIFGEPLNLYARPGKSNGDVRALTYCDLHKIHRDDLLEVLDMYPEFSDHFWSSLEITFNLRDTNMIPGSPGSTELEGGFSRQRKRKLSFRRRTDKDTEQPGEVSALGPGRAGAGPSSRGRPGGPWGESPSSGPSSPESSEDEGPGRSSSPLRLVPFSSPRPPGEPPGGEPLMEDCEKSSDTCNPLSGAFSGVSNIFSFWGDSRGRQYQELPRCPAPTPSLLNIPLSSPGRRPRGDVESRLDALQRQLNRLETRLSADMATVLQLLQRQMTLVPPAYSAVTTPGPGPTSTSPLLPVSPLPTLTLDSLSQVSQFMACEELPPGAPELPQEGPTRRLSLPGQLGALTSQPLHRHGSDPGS
Sequence of hERG (KCNH2) potassium channel (Q12809 whole entry): as above

SMILES | MIC [1] | MIC [2] | MIC [3] | MIC [4] | MIC [5] | inhibition at 2 min, 40 µM [6] | IC50 [7] | MIC [8] | MIC [9] | MIC [10] | MIC [11] | MIC [12] | MIC [13] | MIC [14] | MIC [15] | AUC(0-inf) [24] | half-life [25] | MRT [26] | clearance [27] | Vd [28] | further results
CCCC(CN)=C1CN(c2nc(Oc3cnc(C)nc3)nc3[nH]c4c(NC)cc(F)cc4c23)C1 | < 0.008 µg/mL | < 0.008 µg/mL | 0.125 µg/mL (≈ 0.27 µM) | 0.06 µg/mL (≈ 0.13 µM) | 2 µg/mL (≈ 4.32 µM) | 50.6% | 51.5 µM | 1 µg/mL (≈ 2.16 µM) | 1 µg/mL (≈ 2.16 µM) | 0.5 µg/mL (≈ 1.08 µM) | 4 µg/mL (≈ 8.65 µM) | 8 µg/mL (≈ 17.3 µM) | 4 µg/mL (≈ 8.65 µM) | 0.5 µg/mL (≈ 1.08 µM) | 1 µg/mL (≈ 2.16 µM) | 778 ng·h/mL | 4.7 h | 4.4 h | 86.8 mL/min/kg | 22.5 L/kg | MIC [16]: 4 µg/mL (≈ 8.65 µM); MIC [17]: 4 µg/mL (≈ 8.65 µM); half-life at 0.1 µM [18]: 0.415 h; half-life at 0.1 µM [19]: 0.792 h; CLH [20]: 84.4 mL/min/g; CLH [21]: 44.3 mL/min/g; Fh at 1 h, 0.1 µM [22]: 34.5%; Fh at 1 h, 0.1 µM [23]: 30.7%
CNc1cc(F)cc2c1[nH]c1nc(Oc3cnc(C)nc3)nc(N3CC(=CC(C)N)C3)c12 (stereo unspecified) | < 0.008 µg/mL | < 0.008 µg/mL | 0.125 µg/mL (≈ 0.288 µM) | 0.06 µg/mL (≈ 0.138 µM) | 0.5 µg/mL (≈ 1.15 µM) | 32.3% | > 40 µM | 1 µg/mL (≈ 2.3 µM) | 1 µg/mL (≈ 2.3 µM) | 0.5 µg/mL (≈ 1.15 µM) | 4 µg/mL (≈ 9.21 µM) | 8 µg/mL (≈ 18.4 µM) | 4 µg/mL (≈ 9.21 µM) | 0.5 µg/mL (≈ 1.15 µM) | 0.5 µg/mL (≈ 1.15 µM) | 836 ng·h/mL | 9 h | 6.8 h | 81.5 mL/min/kg | 33.4 L/kg | MIC [16]: 8 µg/mL (≈ 18.4 µM); MIC [17]: 4 µg/mL (≈ 9.21 µM); half-life at 0.1 µM [18]: 0.2 h; half-life at 0.1 µM [19]: 1.78 h; CLH [20]: 180.9 mL/min/g; CLH [21]: 19.6 mL/min/g; Fh at 1 h, 0.1 µM [22]: 19.7%; Fh at 1 h, 0.1 µM [23]: 50%
CCC(CO)=C1CN(c2nc(Oc3cnc(C)nc3)nc3[nH]c4c(NC)cc(F)c(F)c4c23)C1 | < 0.03 µg/mL | < 0.03 µg/mL | 0.25 µg/mL (≈ 0.535 µM) | 32 µg/mL (≈ 68.5 µM) | > 8 µg/mL |  |  |  |  |  |  |  |  |  |  | 517 ng·h/mL | 6.5 h | 8.3 h | 141 mL/min/kg | 68.4 L/kg | 
